Measurements as given in ChEMBL document CHEMBL4765413, “Discovery of novel anti-angiogenesis agents. Part 11: Development of PROTACs based on active molecules with potency of promoting vascular normalization” (Eur J Med Chem, 2020).

Tests used:
[1] = molecular target: Vascular endothelial growth factor receptor 2 (Homo sapiens, UniProt P35968); assay: Inhibition of recombinant human N-terminal GST-tagged VEGFR2 (789 to end residues) expressed in baculovirus infected Sf9 insect cells using Poly (4:1 Glu, Tyr) as substrate incubated for 1 hr by ADP-Glo luminescent assay
Chain of Vascular endothelial growth factor receptor 2 (P35968 whole entry): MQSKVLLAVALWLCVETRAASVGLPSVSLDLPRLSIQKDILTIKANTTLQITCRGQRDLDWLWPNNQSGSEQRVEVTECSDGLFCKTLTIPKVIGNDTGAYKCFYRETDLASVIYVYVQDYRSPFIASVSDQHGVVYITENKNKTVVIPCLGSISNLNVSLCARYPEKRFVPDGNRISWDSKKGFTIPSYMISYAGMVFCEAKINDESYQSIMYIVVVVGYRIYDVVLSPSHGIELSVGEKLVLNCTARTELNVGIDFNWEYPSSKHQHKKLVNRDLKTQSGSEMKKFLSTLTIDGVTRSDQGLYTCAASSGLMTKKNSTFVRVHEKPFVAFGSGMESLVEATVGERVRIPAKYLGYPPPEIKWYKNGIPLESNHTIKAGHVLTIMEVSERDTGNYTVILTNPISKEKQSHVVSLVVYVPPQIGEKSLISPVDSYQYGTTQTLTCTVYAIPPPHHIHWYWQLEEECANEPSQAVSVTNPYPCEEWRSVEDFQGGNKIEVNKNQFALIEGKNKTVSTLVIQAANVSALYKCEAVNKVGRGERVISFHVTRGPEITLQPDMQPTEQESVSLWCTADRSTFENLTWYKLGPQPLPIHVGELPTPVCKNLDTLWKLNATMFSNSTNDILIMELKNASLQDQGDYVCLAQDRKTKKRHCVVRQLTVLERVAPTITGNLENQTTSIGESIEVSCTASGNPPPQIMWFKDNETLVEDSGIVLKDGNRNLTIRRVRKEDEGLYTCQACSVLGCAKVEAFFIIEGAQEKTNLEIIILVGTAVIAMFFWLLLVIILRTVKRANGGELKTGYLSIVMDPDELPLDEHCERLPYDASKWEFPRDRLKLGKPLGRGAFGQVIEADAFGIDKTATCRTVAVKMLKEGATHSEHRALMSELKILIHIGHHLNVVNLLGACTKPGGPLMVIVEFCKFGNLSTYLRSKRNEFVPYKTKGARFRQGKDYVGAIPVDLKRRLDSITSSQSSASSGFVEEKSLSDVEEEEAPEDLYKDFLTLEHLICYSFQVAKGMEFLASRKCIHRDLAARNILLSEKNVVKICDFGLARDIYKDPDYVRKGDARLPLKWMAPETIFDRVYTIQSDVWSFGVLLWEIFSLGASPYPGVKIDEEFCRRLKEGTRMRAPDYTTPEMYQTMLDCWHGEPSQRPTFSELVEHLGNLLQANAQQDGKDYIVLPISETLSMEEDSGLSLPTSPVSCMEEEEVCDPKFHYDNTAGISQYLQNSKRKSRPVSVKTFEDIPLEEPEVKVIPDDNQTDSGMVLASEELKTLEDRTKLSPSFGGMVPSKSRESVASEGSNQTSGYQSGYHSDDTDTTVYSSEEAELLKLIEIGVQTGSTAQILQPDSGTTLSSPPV

[2] = system: EA.hy 926; assay: Antiangiogenic activity in human EA.hy 926 cells measured after 24 hrs by MTT assay; conditions: EA.hy 926, 24 h
[3] = system: HEK293; assay: Cytotoxicity against HEK293 cells measured after 24 hrs by MTT assay; assay type: cell-based; conditions: human, hek293, 24 h
[4] = system: EA.hy 926; assay: Induction of apoptosis in human EA.hy 926 cells assessed as viable cells at 1 uM measured after 72 hrs by Annexin V-FITC/propidium iodide staining based flow cytometry (reference value: 88.6%); assay type: functional; conditions: read-out: Activity
[5] = system: EA.hy 926; assay: Cell cycle arrest in human EA.hy 926 cells assessed as accumulation at G1 phase at 0.1 uM measured after 72 hrs by propidium iodide staining based flow cytometry (reference value: 59.78%); assay type: functional
[6] = system: EA.hy 926; assay: Induction of apoptosis in human EA.hy 926 cells assessed as early apoptotic cells at 40 uM measured after 72 hrs by Annexin V-FITC/propidium iodide staining based flow cytometry (reference value: 3.4%); assay type: functional
[7] = system: EA.hy 926; assay: Cell cycle arrest in human EA.hy 926 cells assessed as accumulation at G2 phase at 0.1 uM measured after 72 hrs by propidium iodide staining based flow cytometry (reference value: 25.83%); assay type: functional
[8] = system: EA.hy 926; assay: Induction of apoptosis in human EA.hy 926 cells assessed as early apoptotic cells at 0.1 uM measured after 72 hrs by Annexin V-FITC/propidium iodide staining based flow cytometry (reference value: 3.4%); assay type: functional
[9] = system: EA.hy 926; assay: Induction of apoptosis in human EA.hy 926 cells assessed as early apoptotic cells at 1 uM measured after 72 hrs by Annexin V-FITC/propidium iodide staining based flow cytometry (reference value: 3.4%); assay type: functional
[10] = system: EA.hy 926; assay: Cell cycle arrest in human EA.hy 926 cells assessed as accumulation at G1 phase at 1 uM measured after 72 hrs by propidium iodide staining based flow cytometry (reference value: 59.78%); assay type: functional
[11] = system: EA.hy 926; assay: Cell cycle arrest in human EA.hy 926 cells assessed as accumulation at G1 phase at 20 uM measured after 72 hrs by propidium iodide staining based flow cytometry (reference value: 59.78%); assay type: functional
[12] = system: EA.hy 926; assay: Cell cycle arrest in human EA.hy 926 cells assessed as accumulation at S phase at 1 uM measured after 72 hrs by propidium iodide staining based flow cytometry (reference value: 14.39%); assay type: functional
[13] = system: EA.hy 926; assay: Induction of apoptosis in human EA.hy 926 cells assessed as necrotic cells at 0.1 uM measured after 72 hrs by Annexin V-FITC/propidium iodide staining based flow cytometry (reference value: 2.65%); assay type: functional
[14] = system: EA.hy 926; assay: Cell cycle arrest in human EA.hy 926 cells assessed as accumulation at S phase at 10 uM measured after 72 hrs by propidium iodide staining based flow cytometry (reference value: 14.39%); assay type: functional
[15] = system: EA.hy 926; assay: Cell cycle arrest in human EA.hy 926 cells assessed as accumulation at G2 phase at 10 uM measured after 72 hrs by propidium iodide staining based flow cytometry (reference value: 25.83%); assay type: functional
[16] = system: EA.hy 926; assay: Cell cycle arrest in human EA.hy 926 cells assessed as accumulation at G2 phase at 40 uM measured after 72 hrs by propidium iodide staining based flow cytometry (reference value: 25.83%); assay type: functional
[17] = system: EA.hy 926; assay: Induction of apoptosis in human EA.hy 926 cells assessed as viable cells at 0.1 uM measured after 72 hrs by Annexin V-FITC/propidium iodide staining based flow cytometry (reference value: 88.6%); assay type: functional; conditions: read-out: Activity
[18] = system: EA.hy 926; assay: Cell cycle arrest in human EA.hy 926 cells assessed as accumulation at S phase at 40 uM measured after 72 hrs by propidium iodide staining based flow cytometry (reference value: 14.39%); assay type: functional
[19] = molecular target: T1, von Hippel-Lindau disease tumor suppressor/Vascular endothelial growth factor receptor 2 (Homo sapiens) (UniProt P35968+P40337); assay: Protac activity at VHL/VEGFR2 in human EA.hy 926 cells assessed as induction of VEGFR2 degradation at 40 uM measured after 24 to 48 hrs by Western blot analysis relative to control; assay type: cell-based; conditions: time 24-48 hrs
T1 sequence (P35968 20-1356 limits assumed): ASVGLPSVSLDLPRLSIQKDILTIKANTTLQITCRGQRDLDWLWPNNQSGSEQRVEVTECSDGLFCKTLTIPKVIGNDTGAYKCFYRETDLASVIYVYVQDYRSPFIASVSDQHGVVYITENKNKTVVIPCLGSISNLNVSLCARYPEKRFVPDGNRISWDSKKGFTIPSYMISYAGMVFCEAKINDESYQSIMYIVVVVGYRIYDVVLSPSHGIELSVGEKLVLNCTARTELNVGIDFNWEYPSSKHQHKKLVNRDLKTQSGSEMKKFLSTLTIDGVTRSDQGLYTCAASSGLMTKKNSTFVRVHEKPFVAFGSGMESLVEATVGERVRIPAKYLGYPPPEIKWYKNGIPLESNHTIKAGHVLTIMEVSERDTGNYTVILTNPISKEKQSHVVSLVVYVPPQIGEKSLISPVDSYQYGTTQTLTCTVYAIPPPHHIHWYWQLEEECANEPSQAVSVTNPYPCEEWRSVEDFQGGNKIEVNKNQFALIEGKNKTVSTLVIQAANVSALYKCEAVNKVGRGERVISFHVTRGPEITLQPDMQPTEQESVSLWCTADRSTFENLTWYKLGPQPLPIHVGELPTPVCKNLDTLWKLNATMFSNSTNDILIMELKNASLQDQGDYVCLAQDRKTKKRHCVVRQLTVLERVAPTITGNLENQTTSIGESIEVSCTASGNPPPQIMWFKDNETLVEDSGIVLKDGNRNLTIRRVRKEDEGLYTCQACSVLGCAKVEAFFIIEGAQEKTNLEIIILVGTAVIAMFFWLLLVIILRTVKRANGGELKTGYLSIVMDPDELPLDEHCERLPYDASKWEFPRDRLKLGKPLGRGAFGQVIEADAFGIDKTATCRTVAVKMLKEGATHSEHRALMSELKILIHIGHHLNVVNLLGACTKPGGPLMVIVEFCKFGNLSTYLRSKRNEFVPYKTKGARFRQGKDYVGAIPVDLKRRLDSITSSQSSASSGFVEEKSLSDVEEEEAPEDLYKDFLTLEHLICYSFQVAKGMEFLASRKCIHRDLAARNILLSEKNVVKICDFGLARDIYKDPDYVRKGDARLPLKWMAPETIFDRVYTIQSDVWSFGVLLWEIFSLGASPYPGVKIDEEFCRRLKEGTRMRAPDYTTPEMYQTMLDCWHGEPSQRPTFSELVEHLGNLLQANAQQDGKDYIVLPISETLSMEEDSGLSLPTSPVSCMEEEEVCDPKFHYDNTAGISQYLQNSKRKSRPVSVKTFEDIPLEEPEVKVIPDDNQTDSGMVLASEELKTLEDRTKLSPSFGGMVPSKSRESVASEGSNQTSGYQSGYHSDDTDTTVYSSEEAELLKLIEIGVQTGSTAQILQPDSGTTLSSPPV
T1 sequence (P40337 whole entry partner): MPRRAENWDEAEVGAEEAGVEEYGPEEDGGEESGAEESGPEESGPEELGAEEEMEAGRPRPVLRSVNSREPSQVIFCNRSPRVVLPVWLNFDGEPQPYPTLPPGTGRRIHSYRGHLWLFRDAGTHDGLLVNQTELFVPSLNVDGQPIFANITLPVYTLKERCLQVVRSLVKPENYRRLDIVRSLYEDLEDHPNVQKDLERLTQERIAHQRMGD
How it was run: (§1)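 EA.hy926 cells were exposed to DMSO vehicle or test compound, then lysed in SDS sample buffer and normalized by BCA protein assay. Equal protein amounts were run on SDS-PAGE and transferred to PVDF. Membranes were blocked in 5% milk/TBS-Tween and probed with anti-VEGFR-2 (1:500), with GAPDH (1:10000) as loading control. Detection used HRP secondary and ECL, with densitometric quantification.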

[20] = system: EA.hy 926; assay: Cell cycle arrest in human EA.hy 926 cells assessed as accumulation at G2 phase at 1 uM measured after 72 hrs by propidium iodide staining based flow cytometry (reference value: 25.83%); assay type: functional
[21] = system: EA.hy 926; assay: Induction of apoptosis in human EA.hy 926 cells assessed as late apoptotic cells at 40 uM measured after 72 hrs by Annexin V-FITC/propidium iodide staining based flow cytometry (reference value: 5.34%)
[22] = system: EA.hy 926; assay: Induction of apoptosis in human EA.hy 926 cells assessed as late apoptotic cells at 1 uM measured after 72 hrs by Annexin V-FITC/propidium iodide staining based flow cytometry (reference value: 5.34%)
[23] = system: EA.hy 926; assay: Induction of apoptosis in human EA.hy 926 cells measured after 72 hrs by Annexin V-FITC/propidium iodide staining based flow cytometry; assay type: functional, cell-based
[24] = system: EA.hy 926; assay: Induction of apoptosis in human EA.hy 926 cells assessed as viable cells at 10 uM measured after 72 hrs by Annexin V-FITC/propidium iodide staining based flow cytometry (reference value: 88.6%); assay type: functional; conditions: read-out: Activity
[25] = system: EA.hy 926; assay: Cell cycle arrest in human EA.hy 926 cells assessed as accumulation at S phase at 0.1 uM measured after 72 hrs by propidium iodide staining based flow cytometry (reference value: 14.39%); assay type: functional
[26] = system: EA.hy 926; assay: Induction of apoptosis in human EA.hy 926 cells assessed as late apoptotic cells at 10 uM measured after 72 hrs by Annexin V-FITC/propidium iodide staining based flow cytometry (reference value: 5.34%)
[27] = system: EA.hy 926; assay: Induction of apoptosis in human EA.hy 926 cells assessed as late apoptotic cells at 20 uM measured after 72 hrs by Annexin V-FITC/propidium iodide staining based flow cytometry (reference value: 5.34%)
[28] = system: EA.hy 926; assay: Induction of apoptosis in human EA.hy 926 cells assessed as late apoptotic cells at 0.1 uM measured after 72 hrs by Annexin V-FITC/propidium iodide staining based flow cytometry (reference value: 5.34%)
[29] = system: EA.hy 926; assay: Induction of apoptosis in human EA.hy 926 cells assessed as necrotic cells at 10 uM measured after 72 hrs by Annexin V-FITC/propidium iodide staining based flow cytometry (reference value: 2.65%); assay type: functional
[30] = system: EA.hy 926; assay: Cell cycle arrest in human EA.hy 926 cells assessed as accumulation at G1 phase at 40 uM measured after 72 hrs by propidium iodide staining based flow cytometry (reference value: 59.78%); assay type: functional
[31] = system: EA.hy 926; assay: Induction of apoptosis in human EA.hy 926 cells assessed as viable cells at 40 uM measured after 72 hrs by Annexin V-FITC/propidium iodide staining based flow cytometry (reference value: 88.6%); assay type: functional; conditions: read-out: Activity
[32] = molecular target: T1, von Hippel-Lindau disease tumor suppressor/Vascular endothelial growth factor receptor 2 (Homo sapiens); assay: Protac activity at VHL/VEGFR2 in human EA.hy 926 cells assessed as induction of VEGFR2 degradation measured after 24 to 72 hrs by Western blot analysis; assay type: cell-based; conditions: time 24-72 hrs; how it was run: as §1
[33] = system: EA.hy 926; assay: Cell cycle arrest in human EA.hy 926 cells assessed as accumulation at S phase at 20 uM measured after 72 hrs by propidium iodide staining based flow cytometry (reference value: 14.39%); assay type: functional
[34] = system: EA.hy 926; assay: Induction of apoptosis in human EA.hy 926 cells assessed as necrotic cells at 40 uM measured after 72 hrs by Annexin V-FITC/propidium iodide staining based flow cytometry (reference value: 2.65%); assay type: functional
[35] = system: EA.hy 926; assay: Cell cycle arrest in human EA.hy 926 cells assessed as accumulation at G2 phase at 20 uM measured after 72 hrs by propidium iodide staining based flow cytometry (reference value: 25.83%); assay type: functional
[36] = system: EA.hy 926; assay: Induction of apoptosis in human EA.hy 926 cells assessed as early apoptotic cells at 20 uM measured after 72 hrs by Annexin V-FITC/propidium iodide staining based flow cytometry (reference value: 3.4%); assay type: functional
[37] = system: EA.hy 926; assay: Induction of apoptosis in human EA.hy 926 cells assessed as necrotic cells at 20 uM measured after 72 hrs by Annexin V-FITC/propidium iodide staining based flow cytometry (reference value: 2.65%); assay type: functional
[38] = system: EA.hy 926; assay: Induction of apoptosis in human EA.hy 926 cells assessed as necrotic cells at 1 uM measured after 72 hrs by Annexin V-FITC/propidium iodide staining based flow cytometry (reference value: 2.65%); assay type: functional
[39] = system: EA.hy 926; assay: Induction of apoptosis in human EA.hy 926 cells assessed as viable cells at 20 uM measured after 72 hrs by Annexin V-FITC/propidium iodide staining based flow cytometry (reference value: 88.6%); assay type: functional; conditions: read-out: Activity
[40] = system: EA.hy 926; assay: Induction of apoptosis in human EA.hy 926 cells assessed as early apoptotic cells at 10 uM measured after 72 hrs by Annexin V-FITC/propidium iodide staining based flow cytometry (reference value: 3.4%); assay type: functional
[41] = system: EA.hy 926; assay: Cell cycle arrest in human EA.hy 926 cells assessed as accumulation at G1 phase at 10 uM measured after 72 hrs by propidium iodide staining based flow cytometry (reference value: 59.78%); assay type: functional

SMILES: Cc1ccc(F)c(NC(=O)Nc2ccc(-c3cccc4c3c(N)nn4C(=O)CCCCCC(=O)N[C@H](C(=O)N3C[C@H](O)C[C@H]3C(=O)NCc3ccc(-c4scnc4C)cc3)C(C)(C)C)cc2)c1
- IC50 [1]: > 1 µM
- IC50 [2]: 133 µM
- Activity [3]: Non-Toxic

SMILES: Cc1ncsc1-c1ccc(CNC(=O)[C@@H]2C[C@@H](O)CN2C(=O)[C@@H](NC(=O)CCCCCC(=O)n2nc(N)c3c(-c4cccc(NC(=O)Nc5cccc(C(C)C)c5)c4)cccc32)C(C)(C)C)cc1
- IC50 [1]: > 1 µM
- IC50 [2]: > 100 µM
- Activity [3]: Non-Toxic

SMILES: Cc1ccc(F)c(NC(=O)Nc2ccc(-c3cccc4c3c(N)nn4C(=O)CCCCCCCCCCC(=O)N[C@H](C(=O)N3C[C@H](O)C[C@H]3C(=O)NCc3ccc(-c4scnc4C)cc3)C(C)(C)C)cc2)c1
- viability at 1 µM [4]: 81.6%
- Activity [5]: 58.89%
- Activity [6]: 26.4%
- Activity [7]: 23.48%
- Activity [8]: 4.21%
- Activity [9]: 5.96%
- Activity [10]: 59.22%
- Activity [11]: 40.7%
- Activity [12]: 14.99%
- Activity [13]: 2.16%
- Activity [14]: 15.36%
- IC50 [1]: 0.209 µM
- Activity [15]: 24.49%
- IC50 [2]: 38.6 µM
- Activity [16]: 30.4%
- viability at 0.1 µM [17]: 86.7%
- Activity [18]: 43.62%
- Activity [19]: 60%
- Activity [20]: 25.79%
- late apoptotic cells % [21]: 64.2%
- late apoptotic cells % [22]: 8.32%
- Activity [23]: Dose-dependent effect
- viability at 10 µM [24]: 70.2%
- Activity [25]: 17.63%
- late apoptotic cells % [26]: 15.6%
- late apoptotic cells % [27]: 48.7%
- late apoptotic cells % [28]: 6.94%
- Activity [29]: 2.15%
- Activity [30]: 25.98%
- viability at 40 µM [31]: 8.82%
- Activity [32]: Dose-dependent effect
- Activity [33]: 34.38%
- Activity [34]: 0.59%
- Activity [3]: Non-Toxic
- Activity [35]: 24.92%
- Activity [36]: 18.2%
- Activity [37]: 1.72%
- Activity [38]: 4.12%
- viability at 20 µM [39]: 31.5%
- Activity [40]: 12.1%
- Activity [41]: 60.14%

SMILES: CC(C)c1cccc(NC(=O)Nc2cccc(-c3cccc4[nH]nc(N)c34)c2)c1
- IC50 [2]: 51.6 µM
